pIC50: −log10 of the molar value. The source made the active and inactive calls. No cut-off for these calls is given here.
Legend:
MES-SA [1] = test: Induction of DNA damage in human MES-SA cells assessed as increase in comet-tail length by alkaline comet assay; format: functional, cell-based
MES-SA/Dx5 = test: Induction of DNA damage in human MES-SA/Dx5 cells assessed as increase in comet-tail length by alkaline comet assay; format: functional, cell-based
MDA-MB-468 = test: Antiproliferative activity against human MDA-MB-468 cells after 96 hrs by SRB assay; format: functional, cell-based; conditions: MDA-MB-468, 96 h
Outline: (§1)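 Cells plated at 5000/well, attached overnight, then exposed to a range of drug concentrations for 96 h. Fixed with trichloroacetic acid (1 h, 4 °C), stained with 0.4% sulforhodamine B (2 h, room temperature), dye dissolved in 10 mM Tris base pH 10.0, OD read at 492 nm. IC50 taken from sigmoidal dose-response fit. At least three independent experiments in triplicate. DMSO ≤0.1% (v/v).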

[2] = Antiproliferative activity against human MES-SA cells after 96 hrs by SRB assay; format: functional, cell-based
[3] = Antiproliferative activity against human MES-SA/Dx5 cells after 96 hrs by SRB assay; format: functional, cell-based; conditions: MES-SA/Dx5, 96 h; outline: as §1
[4] = Cellular uptake in human MES-SA cells after 2 hrs by flow cytometry; format: ADME, cell-based
[5] = Cellular uptake in human MES-SA/Dx5 cells after 2 hrs by flow cytometry; format: ADME, cell-based; conditions: mes-sa/dx5, 2 h
[6] = Stability in serum assessed as half life by UV spectrophotometry; format: ADME, cell-free
MES-SA [7] = test: Selectivity ratio of IC50 for human MES-SA cells to IC50 for human MES-SA/Dx5 cells; format: functional
[8] = molecular target: Epidermal growth factor receptor (Homo sapiens, UniProt P00533); test: Inhibition of EGFR
Epidermal growth factor receptor, sequence (P00533 whole entry): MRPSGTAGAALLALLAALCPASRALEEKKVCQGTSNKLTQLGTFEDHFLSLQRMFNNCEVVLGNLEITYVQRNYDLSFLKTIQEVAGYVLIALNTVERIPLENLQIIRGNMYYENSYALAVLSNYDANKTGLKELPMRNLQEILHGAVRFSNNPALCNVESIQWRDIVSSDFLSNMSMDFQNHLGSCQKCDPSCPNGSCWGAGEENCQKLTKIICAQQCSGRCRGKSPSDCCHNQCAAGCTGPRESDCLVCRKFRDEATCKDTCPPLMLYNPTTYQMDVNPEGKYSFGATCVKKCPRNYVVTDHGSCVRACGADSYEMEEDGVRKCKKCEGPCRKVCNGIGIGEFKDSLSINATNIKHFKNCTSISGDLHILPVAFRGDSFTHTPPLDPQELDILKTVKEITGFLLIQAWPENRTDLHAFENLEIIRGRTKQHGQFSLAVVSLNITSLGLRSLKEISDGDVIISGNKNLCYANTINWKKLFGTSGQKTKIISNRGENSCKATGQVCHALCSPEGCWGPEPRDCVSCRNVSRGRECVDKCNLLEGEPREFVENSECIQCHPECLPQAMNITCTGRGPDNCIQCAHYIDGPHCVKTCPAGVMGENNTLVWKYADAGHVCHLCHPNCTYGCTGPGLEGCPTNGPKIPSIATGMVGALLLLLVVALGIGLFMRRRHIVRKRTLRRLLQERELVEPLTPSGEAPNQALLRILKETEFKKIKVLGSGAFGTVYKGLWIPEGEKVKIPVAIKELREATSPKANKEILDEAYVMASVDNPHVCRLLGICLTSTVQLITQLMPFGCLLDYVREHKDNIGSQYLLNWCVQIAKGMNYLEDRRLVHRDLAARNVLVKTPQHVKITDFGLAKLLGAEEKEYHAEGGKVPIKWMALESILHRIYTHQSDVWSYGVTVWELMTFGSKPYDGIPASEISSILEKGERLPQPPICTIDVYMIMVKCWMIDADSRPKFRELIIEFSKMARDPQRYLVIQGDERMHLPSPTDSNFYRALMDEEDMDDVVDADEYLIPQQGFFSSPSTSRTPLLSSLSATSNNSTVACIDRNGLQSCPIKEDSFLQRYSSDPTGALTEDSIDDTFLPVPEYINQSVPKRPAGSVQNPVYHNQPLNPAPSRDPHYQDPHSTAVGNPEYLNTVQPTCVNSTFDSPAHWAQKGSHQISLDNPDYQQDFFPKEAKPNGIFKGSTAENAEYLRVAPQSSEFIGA

[9] = Cellular uptake in human MES-SA cells at 25 uM after 2 hrs by fluorescence microscopy; format: ADME, cell-based
Outline: (§2)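 Cells plated at 70% confluence and left to adhere overnight. Treated with 0, 25 or 50 μM for 2 h, washed twice with PBS, then imaged live without fixation at 40× under fluorescence; blue aminoquinazoline and green dansylated species captured through separate filters.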

[10] = Cellular uptake in human MES-SA/Dx5 cells at 25 uM after 2 hrs by fluorescence microscopy; format: ADME, cell-based; conditions: mes-sa/dx5, 2 h; outline: as §2

Row | pIC50 (MDA-MB-468) | Drug uptake [4] | Drug uptake [5] | half-life [6] | pIC50 [8] | Drug uptake [9] | Drug uptake [10] | Structure (SMILES) | Activity (MES-SA [1]) | Activity (MES-SA/Dx5) | pIC50 [2] | pIC50 [3] | Ratio IC50 (MES-SA [7])
1 | 5.28 |  |  |  |  |  |  | CN(CCN/N=N/c1ccc2ncnc(Nc3cccc(Cl)c3)c2c1)CCNS(=O)(=O)c1cccc2c(N(C)C)cccc12 | Active | Active | 5.07 | 5.03 | 
2 | 5.04 | Active | Active | 4.96 min | 5.85 | Active | Active | CN(C)c1cccc2c(S(=O)(=O)NCCN=NNc3ccc4ncnc(Nc5cccc(Cl)c5)c4c3)cccc12 |  |  | 4.58 | 4.78 | 1.6
3 |  | Active |  |  |  | Active |  | COc1cccc2c1C(=O)c1c(O)c3c(c(O)c1C2=O)C[C@@](O)(C(=O)CO)C[C@@H]3O[C@H]1C[C@H](N)[C@H](O)[C@H](C)O1 [DOXORUBICIN] | Active | Active |  | 5.51 | 
4 |  |  |  | 108 min |  |  |  | CN(C)CCN/N=N/c1ccc2ncnc(Nc3cccc(Cl)c3)c2c1 |  |  |  |  | 
5 |  | Active | Active | 21.7 min | 6.22 | Active | Active | CN(CCN=NNc1ccc2ncnc(Nc3cccc(Cl)c3)c2c1)CCNS(=O)(=O)c1cccc2c(N(C)C)cccc12 |  |  |  |  | 

Source: ChEMBL document CHEMBL1157582, “Synthesis and uptake of fluorescence-labeled Combi-molecules by P-glycoprotein-proficient and -deficient uterine sarcoma cells MES-SA and MES-SA/DX5” (J Med Chem, 2010)
